{"source": "ChEMBL document CHEMBL1155548", "about": "“Synthesis and evaluation of new endomorphin-2 analogues containing (Z)-alpha,beta-didehydrophenylalanine (Delta(Z)Phe) residues” (J Med Chem, 2010)", "biological_target": "Delta-type opioid receptor (Homo sapiens, UniProt P41143)", "sequence (P41143 whole entry)": "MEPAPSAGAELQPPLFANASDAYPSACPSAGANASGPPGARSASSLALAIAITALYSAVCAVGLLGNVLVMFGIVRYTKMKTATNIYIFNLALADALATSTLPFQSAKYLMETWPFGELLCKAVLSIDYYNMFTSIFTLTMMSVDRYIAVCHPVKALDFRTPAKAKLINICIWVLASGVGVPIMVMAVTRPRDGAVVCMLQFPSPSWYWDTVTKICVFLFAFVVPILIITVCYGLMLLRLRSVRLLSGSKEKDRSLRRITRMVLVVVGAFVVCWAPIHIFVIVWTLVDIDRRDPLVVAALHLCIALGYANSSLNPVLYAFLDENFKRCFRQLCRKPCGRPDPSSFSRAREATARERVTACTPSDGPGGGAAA", "assay": "Displacement of [3H]DPDPE from human delta opioid receptor expressed in HEK293 cells up to 100 uM; call rule not given here", "type": "cell-based", "method_in_brief": "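Crude membranes from transfected cells: HN9.10 cells expressing rat μ-opioid receptor, competed against μ-selective agonist [³H]DAMGO; HEK293 cells expressing human δ-opioid receptor, competed against δ-selective agonist [³H]DPDPE. Competitive displacement with three independent experiments, fitted by non-linear regression; Ki derived from IC50 via Cheng–Prusoff equation.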", "data": [{"smiles": "NC(=O)[C@H](Cc1ccccc1)NC(=O)/C(=C/c1ccccc1)NC(=O)[C@@H]1CCCN1C(=O)[C@@H](N)Cc1ccc(O)cc1", "values": [{"measurement": "Ki", "value": "Not Active"}]}]}
